The record followed here is ChEMBL document CHEMBL4513216, “Probing the Open Global Health Chemical Diversity Library for Multistage-Active Starting Points for Next-Generation Antimalarials” (ACS Infect Dis, 2020).

This series can be described thus: Toxicity liver stage against HepG2, at 10uM. Type of series: cell-based. On the set-up: test concentration 10 uM, cell line HepG2-A16-CD81EGFP. The conditions noted are these: human, HepG2-A16-CD81EGFP cells; read-out: INHIBITION
In outline:
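Uninfected HepG2-A16-CD81EGFP cells, 3 × 10^3 per well, 1536-well, plated on prespotted compound at 10 μM final, parasite-free screening media added to match infected plates; puromycin 10 μM positive, DMSO 0.5% negative; run in parallel with 48 h PbLuc assay at 37 °C, 5% CO2; viability by CellTiter-Glo luminescence, normalized to controls.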
As to `CN(C)c1ncccc1CNC(=O)N(Cc1ccccc1F)C1CC1`, the cytotoxicity at 10 µM was determined as 2.6%.

With `CCOC(=O)C(C)NC(=O)N1CCN(c2nc3ccccc3n2C)CC1` (stereo not drawn), the cytotoxicity at 10 µM worked out at 3.39%.

As to `COC(=O)CNC(=O)C1(N(C)Cc2ccccc2)Cc2ccccc2C1`, the cytotoxicity at 10 µM stood at 3.82%.

Take `Fc1cccc(CN2CCC(c3noc(-c4ccccn4)n3)CC2)c1F`: the cytotoxicity at 10 µM was -12.8%.

Regarding `COc1ccc(Br)cc1SCCCS(C)(=O)=O`, the cytotoxicity at 10 µM stood at 3.85%.

As for `O=C(CNc1nc(C2CC2)ns1)N1CCc2sccc2C1`, the cytotoxicity at 10 µM stood at 17.3%.

On to `Cc1cc(NC(=O)CNC2CCCN(c3cccnn3)C2)on1` (stereo not drawn), for which the cytotoxicity at 10 µM was 5.98%.

Consider `c1ccc(CCCN2CCCN(c3ncnc4[nH]ccc34)CC2)cc1`, for which the cytotoxicity at 10 µM is -5.86%.

On to `Cc1cc(C)n(CC(C)NCc2nc(-c3cccnc3)no2)n1` (stereo not drawn), for which the cytotoxicity at 10 µM was 0.107%.

Consider `CCCN1C(=O)C2(CCCCC2)NC1c1cn(C)c(=O)n(C)c1=O` (stereo not drawn), for which the cytotoxicity at 10 µM turned out to be 4.45%.

With `CCS(=O)(=O)N1CCC2(CCN(C(=O)c3cccs3)CC2)CC1`, the cytotoxicity at 10 µM was -99.9%.

For `CN(C)CCCNC(=O)c1cc(-c2ccc3c(c2)CCO3)n[nH]1`, the cytotoxicity at 10 µM was -12.8%.

On to `COCC1COCCC12CCN(S(=O)(=O)c1cccnc1)CC2` (stereo not drawn), for which the cytotoxicity at 10 µM was 6.62%.

`Cc1cc(C(=O)NC2CCC3(CCC(=O)N3CC3CC3)CC2)no1` (stereo not drawn): the cytotoxicity at 10 µM is -0.39%.

Turning to `CCN(Cc1nc(COC)no1)C[C@]1(O)CCCN2CCCC[C@@H]21`, the cytotoxicity at 10 µM is -0.124%.

In the case of `CCOc1c(F)cccc1C(=O)N(CC)C(C)c1ccncc1` (stereo not drawn), the cytotoxicity at 10 µM was determined as 11%.

On to `CN(c1cccnn1)C1CCN(C(=O)c2n[nH]c3c2CCC3)CC1`, for which the cytotoxicity at 10 µM turned out to be 6.96%.

Regarding `CC(C)Nc1ncccc1C(=O)NCc1cnc(N(C)C)n1C`, the cytotoxicity at 10 µM was -10.1%.

With `CCOc1ncccc1C(=O)N1CCCC1c1c(C)nn(C)c1OC` (stereo not drawn), the cytotoxicity at 10 µM was -13%.

Take `CCc1nn(C)c(Cl)c1CN1CCN(c2nc(C(N)=O)cs2)CC1`: the cytotoxicity at 10 µM turned out to be 8.81%.

With `CC(C)N(C)CC(=O)NCC(O)c1cc2ccccc2s1` (stereo not drawn), the cytotoxicity at 10 µM is -3.91%.

For the compound `CCOC(=O)C1CCN(C(=O)c2cc(F)ccc2-n2cnnn2)CC1`, the cytotoxicity at 10 µM was -0.121%.

On to `CCc1cnc(C)nc1NCCN1CCC(O)CC1`, for which the cytotoxicity at 10 µM stood at 1.78%.

`COCc1noc(C2(c3ccc(F)cc3)CC2)n1`: the cytotoxicity at 10 µM was -2.93%.

Turning to `CS(=O)(=O)NCc1cnc2n1CCN(Cc1cccnc1)CC2`, the cytotoxicity at 10 µM stood at 5.66%.

For `CC(=O)N1CCCC1c1cccc(C)c1C` (stereo not drawn), the cytotoxicity at 10 µM was found to be 10.8%.

For `COc1cc(CC(O)CO)c(OC)c2c1OCO2` (stereo not drawn), the cytotoxicity at 10 µM was -9.96%.

In the case of `O=C(Nc1ccccc1OCCc1ccccn1)N1CCOCC(O)C1` (stereo not drawn), the cytotoxicity at 10 µM was found to be 4.25%.

As to `CC(C)(C)c1nccc(N2CCCCC2CCNS(C)(=O)=O)n1` (stereo not drawn), the cytotoxicity at 10 µM stood at 8.83%.

For `CN(Cc1ccccc1OC(F)(F)F)C(=O)C1CC1`, the cytotoxicity at 10 µM amounted to 10.8%.

On to `CCN(CC)Cc1ccc(C(=O)N2CCN(CC(C)O)CC2)o1` (stereo not drawn), for which the cytotoxicity at 10 µM was -9.65%.

Consider `CCCn1nc2c(cc1=O)CN(Cc1ccccn1)CC2`, for which the cytotoxicity at 10 µM was determined as 1.53%.

`Cc1cc(C)n(CC2CN(Cc3cccc(C#N)c3)CCO2)n1` (stereo not drawn): the cytotoxicity at 10 µM was -3.46%.

On to `CC(C)N(C)C(=O)C1=NOC2(CCN(C(=O)NCc3cccnc3)C2)C1` (stereo not drawn), for which the cytotoxicity at 10 µM is -3.75%.

Take `Nc1ncccc1C(=O)NCc1cccc(Br)c1`: the cytotoxicity at 10 µM came to 42.6%.

Take `Cc1nnc(NC(=O)NCc2ccc(N3CCN(C)CC3)nc2)s1`: the cytotoxicity at 10 µM is -7.91%.

With `NC(=O)c1csc(N2C[C@@H](CN3CCC(O)CC3)[C@@H](CO)C2)n1`, the cytotoxicity at 10 µM was found to be 0.984%.

Regarding `O=C(CCc1ccccc1)N1CCn2cc(CN3CCCC3)nc2C1`, the cytotoxicity at 10 µM is -1.66%.

As to `CNS(=O)(=O)c1ccc(C(=O)N2CCCC2c2cnn(C)c2)o1` (stereo not drawn), the cytotoxicity at 10 µM is -8.28%.

Turning to `CN(Cc1cc(-c2cccnc2)no1)C(=O)[C@@H]1CSCN1C`, the cytotoxicity at 10 µM amounted to 0.66%.

With `CCS(=O)(=O)N1CCC(c2nnc(Cn3cccn3)n2C2CC2)CC1`, the cytotoxicity at 10 µM was -14.2%.

Turning to `N#CCSCCCN1CCN(C(=O)c2ccccc2F)CC1`, the cytotoxicity at 10 µM is -147%.

On to `O=S(=O)(c1cccc(F)c1)N1C[C@@H]2COC[C@]2(COCC2CC2)C1`, for which the cytotoxicity at 10 µM was 12.5%.

On to `Cc1cnn(CC2CCCN2Cc2cc(C)on2)c1` (stereo not drawn), for which the cytotoxicity at 10 µM is -8.51%.

With `N#Cc1ccc(C(=O)N2CCCSCC2CN2CCCC2)cc1` (stereo not drawn), the cytotoxicity at 10 µM worked out at 10.1%.

Turning to `Cc1ccc(C)c(-c2csc(N)c2C#N)c1`, the cytotoxicity at 10 µM amounted to 5.47%.

On to `CS(=O)(=O)N1Cc2ccnn2CC(C(=O)NCc2cccnc2)C1` (stereo not drawn), for which the cytotoxicity at 10 µM is -88.9%.

On to `Cc1nccn1-c1cc(CNC(=O)C2CCC(=O)NC2)ccn1` (stereo not drawn), for which the cytotoxicity at 10 µM was 4.83%.

In the case of `CCCOc1ccc(CNC2CCCc3c2cnn3CC)cc1OC` (stereo not drawn), the cytotoxicity at 10 µM was -10.8%.

For the compound `CC(=O)N1CCCC(C(=O)c2cnn(-c3ccc(F)cc3)c2N)C1` (stereo not drawn), the cytotoxicity at 10 µM came out at 5.82%.

As for `COc1cccc(S(=O)(=O)N2CCCc3c(OC)nn(C)c3C2)c1`, the cytotoxicity at 10 µM is -120%.

On to `Cn1ccnc1-c1nccn1-c1cccc(CN2CCCC2)c1`, for which the cytotoxicity at 10 µM was -2.36%.

With `Cc1cc(CNC(=O)NC(C)c2ccc(N3CCOCC3)cc2)no1` (stereo not drawn), the cytotoxicity at 10 µM was -17.4%.

For `Cc1ccc(S(=O)(=O)NC2CNC(=O)C2)cc1C` (stereo not drawn), the cytotoxicity at 10 µM is -21.1%.

On to `Cc1noc2ncc(C(=O)NCC3CCN(C(C)C)C3)cc12` (stereo not drawn), for which the cytotoxicity at 10 µM is -12.4%.

`Cc1noc(CNC(=O)CN(C)c2nc3c(C)ccc(C)c3s2)n1`: the cytotoxicity at 10 µM is 55.7%.

On to `N#Cc1cnn(CCN2CCOC(CNc3cccnn3)C2)c1` (stereo not drawn), for which the cytotoxicity at 10 µM was -3.85%.

Turning to `Cc1ccccc1C(C(=O)NCCn1cccc1)N(C)C` (stereo not drawn), the cytotoxicity at 10 µM was 7.62%.

Consider `Cc1csc2c(C3CCN(CCOc4ccccc4F)CC3)nc(C)n12`, for which the cytotoxicity at 10 µM came out at 5.89%.

`COCCC(=O)NC(C)(C(N)=O)c1cccc(Cl)c1` (stereo not drawn): the cytotoxicity at 10 µM was 17.7%.

Regarding `Cc1noc(C(C)N2CCN(CCc3ccncc3)CC2)n1` (stereo not drawn), the cytotoxicity at 10 µM came out at 2.67%.

In the case of `CN1CCO[C@@H]2CN(S(=O)(=O)c3ccccc3)C[C@@H]2C1`, the cytotoxicity at 10 µM was determined as 0.93%.

For the compound `CC(C)C(=O)N1CCCC([C@@H]2C[C@H](C(F)F)n3ncnc3N2)C1` (stereo partly drawn), the cytotoxicity at 10 µM was -3.41%.

For `O=C(NCCc1ccsc1)Nc1cccnc1N1CCCC1`, the cytotoxicity at 10 µM is -6.78%.

As for `CCc1nn(C)c(Cl)c1CN(CCOC)Cc1cnn(C)c1`, the cytotoxicity at 10 µM is -6.5%.

For the compound `CN(CCc1ccccc1)c1cnn(C)c(=O)c1Br`, the cytotoxicity at 10 µM is -7.22%.

As to `CC(C)OC(=O)N1CCC(c2nnc(Cn3ccnc3)n2C)CC1`, the cytotoxicity at 10 µM was -120%.

Regarding `O=C(NCCSC1CCCC1)c1c(F)cccc1F`, the cytotoxicity at 10 µM turned out to be 8.74%.

For `Cc1cc(-c2nnn(CCC(N)=O)n2)ccc1F`, the cytotoxicity at 10 µM was -8.71%.

With `O=C(CSCC1CC1)N1CCCC2(CCC(=O)N(CC3CC3)C2)C1` (stereo not drawn), the cytotoxicity at 10 µM amounted to 3.8%.

Take `CN(C)S(=O)(=O)N1CC(c2nc(-c3ccsc3)no2)C1`: the cytotoxicity at 10 µM was -6.6%.

As to `CCc1nc(CN2CCCN(C(=O)c3ccco3)CC2)cs1`, the cytotoxicity at 10 µM is 5.03%.

As for `Cn1cccc1C(=O)N1C[C@@H]2CCN(c3cccnc3)C[C@@H]2C1`, the cytotoxicity at 10 µM is -58.3%.

Consider `Cc1nnc(CN2CCCC2c2ccc3c(c2)OCCCO3)n1C` (stereo not drawn), for which the cytotoxicity at 10 µM was 4.86%.

With `C=C(Cl)CN(C)C1CCN(CCc2ccccn2)CC1`, the cytotoxicity at 10 µM is -2.93%.

For the compound `C1CCC(CNC2CCSCC2)(N2CCOCC2)CC1`, the cytotoxicity at 10 µM is -14.5%.

As for `N#CCCN(C(=O)CN1CCCC1c1cccs1)c1ccccc1F` (stereo not drawn), the cytotoxicity at 10 µM is -9.1%.

Turning to `CCCc1nccn1-c1ccncc1`, the cytotoxicity at 10 µM came to 17.3%.

For `CCN(CCc1nc2cc(C)ccc2[nH]1)C(=O)[C@@H](N)COC`, the cytotoxicity at 10 µM was -2.64%.

On to `Cn1cccc1C(=O)N1CCN(CC2CC2)c2ncccc2C1`, for which the cytotoxicity at 10 µM was -21.9%.

On to `Cc1cnccc1N1CCN(C(=O)C2CC3(CCNCC3)CN2)CC1` (stereo not drawn), for which the cytotoxicity at 10 µM was -13.7%.

In the case of `O=C(C1CCC1)N1CCN(C(=O)c2cnccn2)[C@H]2CS(=O)(=O)C[C@H]21`, the cytotoxicity at 10 µM was -10.8%.

With `O=C(NCC(O)c1ccc(F)c(F)c1)c1cccnc1O` (stereo not drawn), the cytotoxicity at 10 µM was -13.6%.

Take `COc1ccc(Cn2cc(C(=O)N(C)Cc3cnccn3)nn2)cc1`: the cytotoxicity at 10 µM is 9.81%.

For `Cc1nc2n(n1)CC(NCc1ccccc1OCC(=O)N(C)C)CC2` (stereo not drawn), the cytotoxicity at 10 µM is 7.61%.

As to `CCOCc1ccc(CNC(=O)N2CCC(C(N)=O)C2)cc1` (stereo not drawn), the cytotoxicity at 10 µM is -11.4%.

In the case of `CCc1n[nH]c(NC(=O)c2ccc(Cl)cn2)c1Br`, the cytotoxicity at 10 µM was -5.37%.

As to `Cc1nn(C)c(N(C)C)c1CNC(C)COc1ccccc1F` (stereo not drawn), the cytotoxicity at 10 µM was -14.1%.

For `CN(C)C(=O)N1CCN(Cc2cnc(-c3ccsc3)s2)CC1`, the cytotoxicity at 10 µM worked out at 2.03%.

For `CC(C)(C)NS(=O)(=O)c1ccccc1CNCc1ccccc1`, the cytotoxicity at 10 µM was found to be 5.74%.

With `Cc1ccc(-c2nc(CC(=O)NCC3CCCN(C(C)C)C3)cs2)o1` (stereo not drawn), the cytotoxicity at 10 µM was -53.2%.

`O=C(NCCN1CCOCC1)NCc1ccc(-n2cccn2)cc1`: the cytotoxicity at 10 µM is -6.4%.

With `CCSc1cc(C(=O)NCCNC(=O)Cc2ccccc2)ccn1`, the cytotoxicity at 10 µM was -6.41%.

Turning to `Cc1nc(CN2C[C@@H]3COC[C@]3(COCC(=O)N(C)C)C2)cs1`, the cytotoxicity at 10 µM stood at 1.41%.

With `c1cnc(NC[C@@H]2CCC[C@@H]3CN(Cc4csnn4)C[C@@H]32)nc1`, the cytotoxicity at 10 µM is -126%.

As to `O=C1C[C@H]2[C@@H](CCN2C(=O)Cc2cccs2)N1Cc1cccnc1`, the cytotoxicity at 10 µM was 7.48%.

`O=C(O)c1nnn(-c2cc(F)cc(F)c2)c1-c1ccncc1`: the cytotoxicity at 10 µM stood at 7.16%.

As to `Cc1noc(C)c1CC(=O)NCC1(O)CCCN(c2ccccn2)C1` (stereo not drawn), the cytotoxicity at 10 µM is -2.03%.
